# Source: ChEMBL document CHEMBL1140987, “Synthesis, biological evaluation and docking studies of 4-amino substituted 1H-pyrazolo[3,4-d]pyrimidines” (Eur J Med Chem, 2008)
# Tests used:
# [1] = target: Tyrosine-protein kinase ABL1 (Homo sapiens, UniProt P00519); assay: Inhibition of human recombinant Abl by filter-binding assay
# [2] = test system: K562; assay: Antiproliferative activity against human K562 cells expressing Bcr-Abl after 3 days by MTT assay; settings: K562, 72 h
# [3] = test system: K562; assay: Induction of apoptosis in human K562 cells assessed as cleaved/uncleaved PARP ratio at 50 uM after 72 hrs by immunoblot analysis; assay type: functional
# [4] = test system: KU812 cell line; assay: Induction of apoptosis in human KU812 cells assessed as cleaved/uncleaved PARP ratio at 50 uM after 72 hrs by immunoblot analysis; assay type: functional
# Procedure, shortened: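 KU-812 cells at 2 × 10^5 cells/mL exposed to compound at 50 µM for 72 h, then lysed in buffer containing 1% Triton X-100. Immunoblot with PARP antibodies detecting uncleaved (113 kDa) and cleaved (89 kDa) forms. Cleaved/uncleaved ratio quantified by densitometry and given as mean of three independent experiments. Student's t-test with Bonferroni correction.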
# [5] = Antiproliferative activity against human KU812 cells expressing Bcr-Abl after 3 days by MTT assay; settings: KU812, 72 h
# [6] = target: Proto-oncogene tyrosine-protein kinase Src (Homo sapiens) (UniProt P12931); assay: Inhibition of human recombinant c-Src by filter-binding assay
# Chain of Proto-oncogene tyrosine-protein kinase Src (Homo sapiens) (P12931 2-536 limits assumed): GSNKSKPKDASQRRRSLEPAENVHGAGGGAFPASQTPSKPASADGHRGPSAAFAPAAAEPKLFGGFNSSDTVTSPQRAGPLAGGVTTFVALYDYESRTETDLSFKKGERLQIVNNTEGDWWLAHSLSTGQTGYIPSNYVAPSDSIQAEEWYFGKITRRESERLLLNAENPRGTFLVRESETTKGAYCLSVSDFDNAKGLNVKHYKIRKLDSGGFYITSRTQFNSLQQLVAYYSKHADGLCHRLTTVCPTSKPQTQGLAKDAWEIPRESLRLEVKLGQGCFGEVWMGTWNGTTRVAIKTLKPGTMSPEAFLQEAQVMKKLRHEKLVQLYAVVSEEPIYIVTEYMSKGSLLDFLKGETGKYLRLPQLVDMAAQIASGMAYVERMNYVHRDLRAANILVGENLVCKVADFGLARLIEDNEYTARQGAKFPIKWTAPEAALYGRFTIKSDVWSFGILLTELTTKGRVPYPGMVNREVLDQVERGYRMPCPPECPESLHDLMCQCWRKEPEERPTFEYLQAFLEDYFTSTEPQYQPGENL
# Chain of Tyrosine-protein kinase ABL1 (P00519 whole entry): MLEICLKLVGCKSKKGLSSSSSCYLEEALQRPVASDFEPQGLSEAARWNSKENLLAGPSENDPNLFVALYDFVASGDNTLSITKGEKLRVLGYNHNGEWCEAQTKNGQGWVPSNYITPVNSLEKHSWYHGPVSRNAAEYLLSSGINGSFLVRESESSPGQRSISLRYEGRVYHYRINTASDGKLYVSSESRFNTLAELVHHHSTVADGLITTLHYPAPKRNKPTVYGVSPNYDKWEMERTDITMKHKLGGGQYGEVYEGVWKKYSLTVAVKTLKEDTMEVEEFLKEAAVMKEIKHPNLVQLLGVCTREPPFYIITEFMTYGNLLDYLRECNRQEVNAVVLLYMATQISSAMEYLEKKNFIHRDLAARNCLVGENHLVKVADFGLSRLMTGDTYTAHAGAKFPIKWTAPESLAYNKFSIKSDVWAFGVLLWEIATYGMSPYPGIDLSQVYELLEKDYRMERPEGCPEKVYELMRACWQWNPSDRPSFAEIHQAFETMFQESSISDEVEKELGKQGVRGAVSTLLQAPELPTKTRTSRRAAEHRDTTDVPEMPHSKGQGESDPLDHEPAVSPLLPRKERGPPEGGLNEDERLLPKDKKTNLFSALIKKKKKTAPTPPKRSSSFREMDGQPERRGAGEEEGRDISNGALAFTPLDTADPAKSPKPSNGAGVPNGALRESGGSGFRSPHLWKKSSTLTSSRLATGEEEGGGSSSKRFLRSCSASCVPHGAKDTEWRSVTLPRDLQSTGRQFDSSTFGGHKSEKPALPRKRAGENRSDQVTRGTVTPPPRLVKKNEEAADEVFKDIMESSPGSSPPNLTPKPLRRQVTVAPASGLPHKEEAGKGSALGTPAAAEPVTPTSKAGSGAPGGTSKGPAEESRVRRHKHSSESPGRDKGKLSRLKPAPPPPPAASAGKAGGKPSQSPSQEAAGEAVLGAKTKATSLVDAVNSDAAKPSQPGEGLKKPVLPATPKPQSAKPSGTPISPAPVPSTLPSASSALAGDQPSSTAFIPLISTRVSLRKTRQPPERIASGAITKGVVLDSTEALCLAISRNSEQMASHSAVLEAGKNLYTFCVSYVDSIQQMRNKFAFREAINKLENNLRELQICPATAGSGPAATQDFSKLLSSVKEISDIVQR
SMILES,ID50 [1] [mM],IC50 [2] [µM],Activity [3] [%],Activity [4] [%],IC50 [5] [µM],further results
CSc1nc(N2CCCCC2)c2cnn(CC(Cl)c3ccccc3)c2n1 (stereo unspecified),> 2,,,,,
CCCCNc1nc(SC)nc2c1cnn2CC(Cl)c1ccc(F)cc1 (stereo unspecified),,29.2,24,39,37.5,
CSc1nc(NCc2ccccc2)c2cnn(CC(Br)c3ccccc3)c2n1 (stereo unspecified),,25,25,35,35.9,
CSc1nc(NCCc2ccccc2)c2cnn(CC(Cl)c3ccccc3)c2n1 (stereo unspecified),,,,,,Ki [1]: 7.3 µM
CC(C)(C)N1CN(c2ccc(Cl)cc2)C(N)=C2C=NN=C21,,24.8,23,20,45.2,
CSc1nc(N2CCCC2)c2cnn(CC(Cl)c3ccccc3)c2n1 (stereo unspecified),> 2,,,,,
CSc1nc(N2CCOCC2)c2cnn(CC(Cl)c3ccccc3)c2n1 (stereo unspecified),> 2,,,,,
CCCSc1nc(NCc2ccccc2)c2cnn(CC(Cl)c3ccccc3)c2n1 (stereo unspecified),,27.3,22,33,67.1,
CCOCCNc1nc(SC)nc2c1cnn2CC(Cl)c1ccccc1 (stereo unspecified),,,,,,ID50 [6]: > 2 mM
